# Experimental data taken from ChEMBL document CHEMBL1143286, “Discovery of pentacyclic compounds as potent inhibitors of hepatitis C virus NS5B RNA polymerase” (Bioorg Med Chem Lett, 2009).
# Tests used:
# Hepatitis C virus [1] = assay: Antiviral activity against HCV assessed as inhibition of viral subgenomic RNA replication in human HuH7 cells by replicon assay in presence of 50% normal human serum; type: functional, organism-based, Hepacivirus hominis, Huh-7
# Hepatitis C virus [2] = assay: Antiviral activity against HCV assessed as inhibition of viral subgenomic RNA replication in human HuH7 cells by replicon assay in presence of 10% fetal calf serum; type: functional, organism-based, Hepacivirus hominis; details: Huh-7
# [3] = Inhibition of HCV BK NS5B polymerase deltaC21 mutant; type: single protein, NS5B polymerase (HCV isolate BK)
# Outline: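 Purified NS5B enzyme (BK strain, C-terminal 21-residue truncation) assayed for polymerase activity on heterogeneous template RNA, following a modified version of a previously published procedure.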
# Hepatitis C virus [4] = assay: Ratio of EC50 for HCV RNA replication in human HuH7 cells in presence of 50% normal human serum to EC50 for HCV RNA replication in human HuH7 cells in presence of 10% fetal calf serum; type: functional, Hepacivirus hominis, Huh-7
# Plasma = assay: Protein binding in human plasma; type: ADME, cell-free
Compound,"EC50 (Hepatitis C virus [1]; Hepatitis C virus, Huh-7) [nM]",EC50 (Hepatitis C virus [2]) [nM],IC50 [3] [nM],Ratio EC50 (Hepatitis C virus [4]),Activity (Plasma) [%],EC50 (Hepatitis C virus [1]; huh-7) [nM]
CN(C)C(=O)Cn1c(-c2ccccc2)c(C2CCCCC2)c2ccc(C(=O)O)cc21,9850,1540,430,–,–,–
CN(C)CCN1CCn2c(c(C3CCCCC3)c3ccc(C(=O)O)cc32)-c2ccccc21,360,130,28,–,–,–
CN1CC[C@@H]2c3ccccc3-c3c(C4CCCCC4)c4ccc(C(=O)O)cc4n3C[C@@H]21,3800,1200,20,3,–,–
CN(C)CC(=O)N1CC[C@H]2Cn3c(c(C4CCCCC4)c4ccc(C(=O)O)cc43)-c3ccccc3[C@@H]21,210,170,31,–,–,–
COc1ccc2c(c1)[C@H]1[C@@H](CCN1C(=O)CN(C)C)Cn1c-2c(C2CCCCC2)c2ccc(C(=O)O)cc21,110,32,23,–,–,–
O=C(O)c1ccc2c(C3CCCCC3)c3n(c2c1)C[C@@H]1CCN(CCN2CCCCC2)[C@H]1c1ccccc1-3,220,40,11,–,92,–
CN(C)CCN1CCn2c(c(C3CCCCC3)c3ccc(C(=O)O)cc32)-c2ccccc2C1,850,140,27,–,–,–
COc1ccc2c(c1)[C@@H]1[C@@H](CCN1CCN(C)C)Cn1c-2c(C2CCCCC2)c2ccc(C(=O)O)cc21,270,150,21,–,–,–
CN(C)CCN1CC[C@H]2Cn3c(c(C4CCCCC4)c4ccc(C(=O)O)cc43)-c3ccccc3[C@@H]21,98,32,20,–,91.5,–
O=C(O)c1ccc2c(C3CCCCC3)c3n(c2c1)C[C@@H]1CCN(CCCN2CCCCC2)[C@@H]1c1ccccc1-3,110,53,11,–,–,–
COc1ccc2c(c1)[C@H]1[C@@H](CCN1C(=O)OCCN(C)C)Cn1c-2c(C2CCCCC2)c2ccc(C(=O)O)cc21,225,180,21,–,–,–
CN1CC[C@H]2Cn3c(c(C4CCCCC4)c4ccc(C(=O)O)cc43)-c3ccccc3[C@H]21,2540,770,140,3,–,–
CN1CC[C@H]2Cn3c(c(C4CCCCC4)c4ccc(C(=O)O)cc43)-c3ccccc3[C@@H]21,700,830,40,1,–,–
CN(C)[C@H]1C[C@H]2Cn3c(c(C4CCCCC4)c4ccc(C(=O)O)cc43)-c3ccccc3[C@H]2C1,890,130,30,7,–,–
CN(C)CCNC(=O)N1CC[C@H]2Cn3c(c(C4CCCCC4)c4ccc(C(=O)O)cc43)-c3ccccc3[C@@H]21,480,630,24,–,–,–
CN(C)C(=O)CN1CC[C@H]2Cn3c(c(C4CCCCC4)c4ccc(C(=O)O)cc43)-c3ccccc3[C@@H]21,96,78,17,–,–,–
COc1ccc2c(c1)[C@@H]1[C@H](CCN1CCN(C)C)Cn1c-2c(C2CCCCC2)c2ccc(C(=O)O)cc21,> 1000,> 1000,312,–,–,–
CN(C)CCCN1CC[C@H]2Cn3c(c(C4CCCCC4)c4ccc(C(=O)O)cc43)-c3ccccc3[C@@H]21,80,58,24,–,–,–
CN(C)CCN1CC[C@H]2Cn3c(c(C4CCCCC4)c4ccc(C(=O)O)cc43)-c3ccccc3[C@H]21,620,260,30,–,–,–
COc1ccc2c(c1)[C@H]1[C@@H](CCN1CCN(C)C)Cn1c-2c(C2CCCCC2)c2ccc(C(=O)O)cc21 (stereo in doubt; 8b),63,25,8,2.5,–,–
COc1ccc2c(c1)[C@H]1[C@@H](CCN1CCN(C)C)Cn1c-2c(C2CCCCC2)c2ccc(C(=O)O)cc21 (stereo in doubt; 11),–,–,4,–,–,49
